The values below come from PubChem BioAssay AID2300 (The Scripps Research Institute Molecular Screening Center, 2010).

Each structure is given as a SMILES string. The whole screen tested about 320,000 compounds, of which about 380 (0.12%) were called active. The entries come from a sample that favours actives as a whole. Unmarked numbers belong to inactive results.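 Rule for the calls: active = percent inhibition above the cutoff of mean plus 3 SD of all tested compounds, set per screening campaign (cut at about 20% in these data); inactive = the rest.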

Photoreceptor-specific nuclear receptor (Homo sapiens), sequence (Q9Y5X4 whole entry, looked up): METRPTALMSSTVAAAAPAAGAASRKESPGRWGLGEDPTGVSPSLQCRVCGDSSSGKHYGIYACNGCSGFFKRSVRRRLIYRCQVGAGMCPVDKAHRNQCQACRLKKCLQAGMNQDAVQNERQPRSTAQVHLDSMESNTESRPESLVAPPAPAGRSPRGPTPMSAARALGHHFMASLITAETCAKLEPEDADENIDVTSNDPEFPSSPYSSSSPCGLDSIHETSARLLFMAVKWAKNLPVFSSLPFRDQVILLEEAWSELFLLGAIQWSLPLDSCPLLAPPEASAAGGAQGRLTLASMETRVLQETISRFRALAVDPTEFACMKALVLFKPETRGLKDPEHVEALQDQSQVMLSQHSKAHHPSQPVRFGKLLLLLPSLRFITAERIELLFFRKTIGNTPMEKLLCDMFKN

The test concerns the target Photoreceptor-specific nuclear receptor (Homo sapiens) (UniProt Q9Y5X4). Briefly: disruption of NR2E3 corepressor interaction – biochemical, TR-FRET, GST-NR2E3, biotin-RetCOR, NR2E3 agonist project, primary screen (AID 2300).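 Note: 0% = DMSO wells and 100% = biotin wells as full block of FRET.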 The following applies: 1536-well, at 4.78 µM, active compounds read high. The method in brief:
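system = GST-tagged NR2E3 plus biotinylated RetCOR corepressor | input = 1.35 nM GST-NR2E3 | also added = 7 nM biotin-RetCOR | schedule = 5 h incubation at 4 °C | measured by = TR-FRET with europium anti-GST and streptavidin-D2, 340 nm excitation | read-out = percent loss of FRET ratio relative to control wells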
On the technique in general: TR-FRET usually uses a lanthanide donor and a delayed reading to cut background.
For the molecule `COc1cccc(N2C(=O)CN(Cc3ccccc3)C2=S)c1`, the inhibition of corepressor binding was -3.57%.

For the molecule `O=C(NCc1ccccn1)c1ccc2nc(-c3ccco3)c(-c3ccco3)nc2c1`, the inhibition of corepressor binding is 9.85%.

For the molecule `CC(C)c1ccc(C2C(C(=O)c3ccco3)=C(O)C(=O)N2CC2CCCO2)cc1` (stereo not given), the inhibition of corepressor binding is 22.2% (active).

Turning to `CC(=O)Nc1ccc(N2CCOCC2)c(C(=O)Nc2cccc(C)c2)c1`, the inhibition of corepressor binding was 0.26%.

For `CCC1(CC)Cc2ccccc2-c2nc(CCl)[nH]c(=O)c21`, the inhibition of corepressor binding is -2.67%.

With `O=c1[nH]c(CCl)nc2cc(-c3ccc(Cl)cc3)sc12`, the inhibition of corepressor binding was 1.58%.

Turning to `CCOC(=O)c1ccc(NC(=S)N2CCCC2)cc1`, the inhibition of corepressor binding was 0.82%.

On to `C=CCNC(=O)CSc1nc2sc(C)c(C)c2c(=O)[nH]1`, for which the inhibition of corepressor binding was -1.07%.

Turning to `COc1ccc2c3c1O[C@H]1C[C@@H](O)C=C[C@@]31CCN(C)C2`, the inhibition of corepressor binding was 4.69%.

As for `COc1ccc(C)cc1S(=O)(=O)NCCc1ccccc1`, the inhibition of corepressor binding was 2.48%.

In the case of `O=C1C(=O)N(CCCN2CCOCC2)C(c2ccc([N+](=O)[O-])cc2)/C1=C(\O)c1ccc2c(c1)OCCO2` (stereo not given), the inhibition of corepressor binding is 2.15%.

With `CCc1ccc(NC(=O)CN2CCC(C(=O)c3ccc(OC)cc3)CC2)cc1`, the inhibition of corepressor binding is 4.08%.

On to `CCOc1ccc(C(=O)Nc2cc(Cl)ccc2-n2cncn2)cc1OC`, for which the inhibition of corepressor binding was 1.32%.

Regarding `C[C@@H](NC(=O)c1nc[nH]c1C(=O)N1CCN(C(=O)OC(C)(C)C)CC1)c1ccccc1`, the inhibition of corepressor binding was 0.22%.

For `O=C(C(Cc1ccccc1)n1cccc1)N1CCN(C2CCCCC2)CC1` (stereo not given), the inhibition of corepressor binding is -0.53%.

Turning to `COc1cc2[nH]c(=S)n(Cc3ccc(F)cc3)c(=O)c2cc1OC`, the inhibition of corepressor binding was -2.77%.

`Cc1ccn2c(c1)nc(=O)c1cc(S(=O)(=O)N3CCC(C)CC3)ccc12`: the inhibition of corepressor binding is 2.72%.

On to `Cc1ccc(CN(N=Nc2nonc2N)c2nonc2N)c(C)c1`, for which the inhibition of corepressor binding is -0.3%.

Take `C=CCn1c(SCc2ccc(Cl)c(Cl)c2)nnc1C(CO)NC(=O)c1ccc(OC)cc1` (stereo not given): the inhibition of corepressor binding is -1.93%.

With `O=C(CCNS(=O)(=O)c1cccs1)N1CCN(c2ccc(F)cc2)CC1`, the inhibition of corepressor binding was 0.06%.

Consider `O=C(NCCCN1CCOCC1)C1CCCN(S(=O)(=O)N2CCCCC2)C1` (stereo not given), for which the inhibition of corepressor binding is 0.58%.

With `CCc1ccc(CN(C)C(=O)C2CCC(=O)N(Cc3cccc(OC)c3)C2)nc1` (stereo not given), the inhibition of corepressor binding was -4.58%.

Regarding `Cc1ccc2c(c1)N(CC(=O)N1CCC(C)CC1)C(=O)c1cccnc1O2`, the inhibition of corepressor binding was 3.77%.

As to `COc1cc(OC)c(C(=O)N2CCCC2)cc1OC`, the inhibition of corepressor binding was 2.23%.

`CCOC(=O)c1c(NC(=O)CN2C(=O)NC3(CCC(C)CC3)C2=O)sc(C)c1CC` (stereo not given): the inhibition of corepressor binding is 1.08%.

In the case of `NC(=O)c1cc(S(=O)(=O)NCCCc2ccco2)cs1`, the inhibition of corepressor binding is 2.54%.

On to `COC(=O)C1(C)NC(c2ccccc2OC)C2C(=O)N(c3ccccc3)C(=O)C21` (stereo not given), for which the inhibition of corepressor binding was 1.42%.

In the case of `COCC(=O)N1CCCC(C(=O)c2ccc(C(F)(F)F)cc2)C1` (stereo not given), the inhibition of corepressor binding was 3.84%.

Take `COc1ccc(NC(=O)CSc2nnc(Cc3ccccc3)c(=O)n2N)cc1`: the inhibition of corepressor binding is -3.17%.

Turning to `CCOc1ccccc1Nc1ccc(C(=O)O)cc1[N+](=O)[O-]`, the inhibition of corepressor binding was 0.59%.

With `CCOc1ccc2nc(C(=O)N3CCCC(C)C3)sc2c1` (stereo not given), the inhibition of corepressor binding is -1.62%.

Take `COc1cc(C2C3C(=O)N(c4ccccc4)C(=O)C3ON2c2ccccc2)ccc1O` (stereo not given): the inhibition of corepressor binding was 1.53%.

With `O=[N+]([O-])c1ccc(NC(=S)N2CCN(c3ccccn3)CC2)cc1`, the inhibition of corepressor binding is 4%.

Regarding `N#Cc1ccc(C(=O)OCC(=O)NC(=O)NC2CCCCC2)cc1`, the inhibition of corepressor binding was 0.11%.

For the molecule `CN(Cc1ccccc1)Cc1ccccc1F`, the inhibition of corepressor binding is 24.1% (active).

Consider `Cc1c(Cl)cccc1NC(=O)[C@@]1(CC(=O)O)CC(/C=C/c2ccccc2)=NO1`, for which the inhibition of corepressor binding is -2.16%.

Take `CCOc1cc(C(=O)Nc2ccc(S(=O)(=O)Nc3cnc4ccccc4n3)cc2)cc(OCC)c1OCC`: the inhibition of corepressor binding is 0.9%.

`C=CCOc1cccc(C2C(C(=O)c3ccc(C)o3)=C(O)C(=O)N2c2nnc(C)s2)c1` (stereo not given): the inhibition of corepressor binding was 14.1%.

`O=C1NC(c2ccccc2)=NC1(Nc1ccccn1)C(F)(F)F` (stereo not given): the inhibition of corepressor binding was 0.74%.

In the case of `CCc1nn(CCCC(=O)NCc2ccc(C)cc2)c(=O)c2cc3occc3n12`, the inhibition of corepressor binding was 1.62%.

As for `CC(=O)c1cccc(NC(=O)CN2C(=O)c3cccnc3Oc3ccc(Cl)cc32)c1`, the inhibition of corepressor binding was 1.24%.

Regarding `N#Cc1ccccc1Sc1ccccc1C(=O)OCC(=O)NC1CCCCC1`, the inhibition of corepressor binding was 26.6% (active).

With `CCCC(=O)N1CCC(CCC(=O)NC2CC2)CC1`, the inhibition of corepressor binding is 0.01%.

As for `COc1ccc(C(C(=O)NC2CCCCC2)N(C(=O)CCl)c2ccccc2Cl)cc1` (stereo not given), the inhibition of corepressor binding was 3.2%.

For the molecule `C[C@H](NC(=O)c1nc[nH]c1C(=O)NCC(=O)OC(C)(C)C)c1ccccc1`, the inhibition of corepressor binding was -2.19%.

As for `O=C(OCC1O[C@@H](OC(=O)c2cc(O)c(O)c(O)c2)[C@@H](OC(=O)c2cc(O)c(O)c(O)c2)[C@@H](OC(=O)c2cc(O)c(O)c(O)c2)[C@@H]1OC(=O)c1cc(O)c(O)c(O)c1)c1cc(O)c(O)c(O)c1` (stereo not given in full), the inhibition of corepressor binding is 11.9%.

Consider `O=C(Oc1ccccc1)Oc1ccc2c(c1)oc(=O)c1ccccc12`, for which the inhibition of corepressor binding was 26% (active).

On to `Cc1ccc(C(=O)N/C(=C/c2ccc(-c3cccc([N+](=O)[O-])c3)o2)C(=O)NCCCN(C)C)cc1`, for which the inhibition of corepressor binding was -3.84%.

In the case of `COc1cc(C(=O)Nc2ncccc2C)ccc1OCC(=O)N1CCOCC1`, the inhibition of corepressor binding is 2.79%.

With `O=[N+]([O-])c1ccc(Oc2ccc(F)cc2Br)c2ccncc12`, the inhibition of corepressor binding is 3.74%.

For `O=C(Nc1cc(S(=O)(=O)N2CCOCC2)ccc1Cl)c1cc(=O)c2ccccc2o1`, the inhibition of corepressor binding is 1.24%.

As to `COc1ccc2cc(-c3[nH]ncc3CNCCn3nc(C)cc3C)ccc2c1`, the inhibition of corepressor binding was 1.22%.

In the case of `Cc1ccc(C(=O)Nc2ccc(C)c(S(=O)(=O)N(C)C)c2)s1`, the inhibition of corepressor binding is -3.92%.

Consider `CC(NC(=O)c1ccc(S(=O)(=O)Nc2ccccc2)cc1)c1ccc(S(N)(=O)=O)cc1` (stereo not given), for which the inhibition of corepressor binding is 2.43%.

Regarding `O=c1cnnc(Nc2ccccc2F)[nH]1`, the inhibition of corepressor binding was 3.47%.

For `CCOc1ccc(NC(=O)N2CC=C(n3c(=O)[nH]c4ccccc43)CC2)cc1`, the inhibition of corepressor binding is 1.76%.

Turning to `COCCNC(=O)Nc1ccc2nc(-c3ccco3)c(-c3ccco3)nc2c1`, the inhibition of corepressor binding is 30.4% (active).

On to `CCOc1ccccc1N(CC(=O)NC1CCCCC1)C(=O)CCCC(=O)Nc1ccccn1`, for which the inhibition of corepressor binding is 2.15%.

As to `CCOC(=O)c1c(NC(=O)CSc2nnc(CNc3ccc(C)cc3C)o2)sc(C)c1C`, the inhibition of corepressor binding is -0.79%.

Consider `CCOC(=O)N1CCC(=NNC(N)=O)CC1`, for which the inhibition of corepressor binding was 0.68%.

With `CC(C)C[C@@H](N)c1nnc(SCC(=O)c2ccc(Cl)cc2)o1`, the inhibition of corepressor binding is -0.27%.

For `Cc1ccccc1C(CC(=O)c1cccs1)C(C#N)C#N` (stereo not given), the inhibition of corepressor binding is 3.7%.

As for `Cc1ccn(C(CC(=O)c2ccc(Br)cc2)C(=O)O)n1` (stereo not given), the inhibition of corepressor binding was 0.75%.

For the molecule `COc1ccc(-c2cc(C(=O)N/N=C/c3cccnc3)c3ccccc3n2)c(OC)c1`, the inhibition of corepressor binding is 6.06%.

In the case of `Cc1ccc(C(=O)COC(=O)c2cccc(N3C(=O)c4c(C)nc5ccccc5c4C3=O)c2)cc1C`, the inhibition of corepressor binding was -4.34%.

On to `CCc1ccc(S(=O)(=O)Nc2cc3c(cc2N2CCCCC2)n(C)c(=O)c(=O)n3C)cc1`, for which the inhibition of corepressor binding was -2.2%.

In the case of `COC(=O)C1=NN(c2ccccc2)C2C(=O)N(c3ccccc3OC)C(=O)C12` (stereo not given), the inhibition of corepressor binding was -1.01%.

For the molecule `CCCOn1c(-n2nc(C)cc2C)nc2ccccc2c1=O`, the inhibition of corepressor binding is -0.33%.

In the case of `NNC(=O)CSc1nnc(-c2ccccc2)n1-c1ccccc1`, the inhibition of corepressor binding is 3.63%.

For the molecule `CCN1CCN(C(=O)C2(NC(=O)Nc3cccc(F)c3)CCCCC2)CC1`, the inhibition of corepressor binding is 2.38%.

With `O=C(COC(=O)c1ccc(F)cc1F)Nc1ncccn1`, the inhibition of corepressor binding is 8.41%.

Consider `ONC(=Nc1ccccc1)c1ccccc1Cl`, for which the inhibition of corepressor binding was -0.75%.

For the molecule `COc1ccc(CNC(=O)CN(Cc2ccc(Cl)cc2)S(C)(=O)=O)cc1`, the inhibition of corepressor binding was -2.12%.

As to `CC1(C)C2CCC1(CS(=O)(=O)NCCc1c[nH]c3ccccc13)C(=O)C2` (stereo not given), the inhibition of corepressor binding is -2.06%.

Take `O=C(NNC(=O)C1CCC1)c1ccccc1`: the inhibition of corepressor binding was 3.19%.

As to `COc1ccccc1C(C)NC(=O)Cc1ccsc1` (stereo not given), the inhibition of corepressor binding is 2.21%.

Regarding `CCC[C@H]1CCCC/C=C\CCCC(=O)OCCN1C(=O)OC(C)(C)C`, the inhibition of corepressor binding was -1.54%.

In the case of `COc1cc2[nH]c(=S)n(Cc3ccc(C)o3)c(=O)c2cc1OC`, the inhibition of corepressor binding was 23.2% (active).

Consider `Cc1ccc(S(=O)(=O)NC2(C(F)(F)F)NC(=O)N(CCc3ccccc3)C2=O)cc1` (stereo not given), for which the inhibition of corepressor binding was 1.1%.

For `CN(C)CCOc1cccc(Br)c1`, the inhibition of corepressor binding was -0.9%.

Consider `CCCOc1ccc(C2C(C(=O)c3ccc(C)o3)=C(O)C(=O)N2CCCn2ccnc2)cc1` (stereo not given), for which the inhibition of corepressor binding is 11.4%.

For the molecule `N#C/C(=C/c1ccc(Cl)cc1)NC(=O)c1ccccc1`, the inhibition of corepressor binding is 0.97%.

In the case of `Fc1ccc(CNc2nc3ccccc3n3nnnc23)cc1`, the inhibition of corepressor binding is -0.09%.

With `O=C(/C=N/O)Nc1ccccc1`, the inhibition of corepressor binding is -4.21%.

As for `O=C(COC(=O)CNS(=O)(=O)c1ccc(F)c(F)c1F)NC1CCCC1`, the inhibition of corepressor binding is 1.54%.

As for `COc1cccc(-n2cc(C(=O)O)c3ccccc3c2=O)c1`, the inhibition of corepressor binding is 3.78%.

For `Cc1ccc(CN2CCN(Cc3ccc(OCCO)cc3)CC2CCO)o1` (stereo not given), the inhibition of corepressor binding is 3.85%.

Regarding `CC[C@@H](C)[C@@H](C(=O)N1CCN(C(=O)OC(C)(C)C)CC1)n1cc(CCC(=O)O)nn1`, the inhibition of corepressor binding was 2.89%.

As for `COc1ccc(C2CC(=O)Nc3sc(=N)c4c(N)c(C#N)c(N)nc4c32)cc1OC` (stereo not given), the inhibition of corepressor binding was -3.58%.

As for `CC(C)(C)NC(=O)/C(=C/c1cccnc1)NC(=O)c1ccco1`, the inhibition of corepressor binding was -5.01%.

With `Cc1cc(C)n(CC(C)NCc2c(C(=O)N3CCOCC3)nc3c(C)cccn23)n1` (stereo not given), the inhibition of corepressor binding is -0.74%.

In the case of `CC(C)CCNc1nc(N2CCCC2)c2c(c1C#N)CCN(C)C2`, the inhibition of corepressor binding was -2.99%.

Regarding `CN(c1ccccc1)S(=O)(=O)c1cccc(NC(=O)Cc2ccc(Cl)cc2)c1`, the inhibition of corepressor binding was 4.43%.

Regarding `O=C(CNCc1ccco1)Nc1cc(S(=O)(=O)N2CCOCC2)ccc1N1CCCC1`, the inhibition of corepressor binding is 6.04%.

Turning to `O=c1[nH]cccc1-c1nc2ccccc2n1Cc1ccc(Cl)cc1`, the inhibition of corepressor binding was 5.14%.
